Active and inactive are the calls of the source.
Key:
OVCAR-8 [1] = assay: Cytotoxicity against human OVCAR8 cells by sulforhodamine B assay; assay type: functional
Summary of the method: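 NCI Developmental Therapeutics Program 60-cell-line human tumor panel, standard procedure. Single-concentration prescreen first; active compounds then tested at five concentrations. GI50 is the concentration reducing growth of treated cells to half that of untreated controls.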

786-0 = assay: Cytotoxicity against human 786-0 cells by sulforhodamine B assay; assay type: functional; settings: for TGI: read-out: pTGI (converted)
Summary of the method: (§1)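 Run at NCI in the DTP 60-cell-line human tumor panel by standard procedure. Compounds were first screened at a single concentration, then tested at five tenfold-spaced concentrations. GI50 is the concentration reducing treated-cell growth to half that of untreated controls; TGI is the concentration completely halting growth.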

Malme-3M = assay: Cytotoxicity against human MALME-3M cells assessed as cell growth at 8 nM by sulforhodamine B assay relative to control; assay type: functional; settings: read-out: Activity
SF-295 = assay: Cytotoxicity against human SF295 cells assessed as cell growth at 8 nM by sulforhodamine B assay relative to control; assay type: functional; settings: read-out: Activity
SF-268 = assay: Cytotoxicity against human SF268 cells assessed as cell growth at 8 nM by sulforhodamine B assay relative to control; assay type: functional; settings: read-out: Activity
COLO 205 = assay: Cytotoxicity against human COLO205 cells assessed as cell growth at 8 nM by sulforhodamine B assay relative to control; assay type: functional; settings: read-out: Activity; summary of the method: as §1
Mus musculus = assay: Acute toxicity in athymic nude mouse assessed as mortality at 12.5 mg/kg, […]; assay type: organism-based; design: dose 12.5 mg/kg, route intraperitoneal; settings: in vivo, ip, 576 h
MDA-MB-231 = assay: Antitumor activity against human MDA-MB-231 cells xenografted in mouse assessed as tumor cell killing at 4.7 mg/kg, ip qd for 4 days by MTT assay; assay type: functional, organism-based; design: dose 4.7 mg/kg
Summary of the method: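 Hollow-fiber assay in mice. Tumor lines were grown in RPMI-1640 with 10% FBS and 2 mM glutamine. Cells at 2 × 10^6 cells/ml were loaded into 1 mm PVDF fibers (500,000 Da cutoff), heat-sealed at 2 cm and held 24–48 h at 37 °C, 5% CO2 before implantation. Compound was given IP. Fibers were collected the day after the fourth treatment for MTT (OD 540 nm, group means). A ≥50% cut in percent net growth versus vehicle counted as positive.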

HOP-62 = assay: Cytotoxicity against human HOP62 cells assessed as cell growth at 8 nM by sulforhodamine B assay relative to control; assay type: functional; settings: read-out: Activity
EKVX [2] = assay: Cytotoxicity against human EKVX cells assessed as cell growth at 8 nM by sulforhodamine B assay relative to control; assay type: functional; settings: read-out: Activity
A549 [3] = assay: Cytotoxicity against human A549 cells assessed as cell growth at 8 nM by sulforhodamine B assay relative to control; assay type: functional; settings: read-out: Activity; summary of the method: as §1
SK-OV-3 = assay: Cytotoxicity against human SKOV3 cells assessed as cell growth at 8 nM by sulforhodamine B assay relative to control; assay type: functional; settings: read-out: Activity
PC-3 = assay: Cytotoxicity against human PC3 cells assessed as cell growth at 8 nM by sulforhodamine B assay relative to control; assay type: functional; settings: read-out: Activity
T47D = assay: Cytotoxicity against human T47D cells assessed as cell growth at 8 nM by sulforhodamine B assay relative to control; assay type: functional; settings: read-out: Activity
K562 = assay: Cytotoxicity against human K562 cells assessed as cell growth at 80 nM by sulforhodamine B assay relative to control; assay type: functional; settings: read-out: Activity
IGROV-1 = assay: Cytotoxicity against human IGROV1 cells assessed as cell growth at 80 nM by sulforhodamine B assay relative to control; assay type: functional; settings: read-out: Activity
A498 = assay: Cytotoxicity against human A498 cells assessed as cell growth at 80 nM by sulforhodamine B assay relative to control; assay type: functional; settings: read-out: Activity; summary of the method: as §1
RXF 393 = assay: Cytotoxicity against human RXF393 cells assessed as cell growth at 80 nM by sulforhodamine B assay relative to control; assay type: functional; settings: read-out: Activity
MCF7 [4] = assay: Cytotoxicity against human MCF7 cells assessed as cell growth at 80 nM by sulforhodamine B assay relative to control; assay type: functional; settings: read-out: Activity
BT-549 = assay: Cytotoxicity against human BT549 cells assessed as cell growth at 80 nM by sulforhodamine B assay relative to control; assay type: functional; settings: read-out: Activity; summary of the method: as §1
HL-60(TB) = assay: Cytotoxicity against human HL-60(TB) cells assessed as cell growth at 800 nM by sulforhodamine B assay relative to control; assay type: functional; settings: read-out: Activity
SR = assay: Cytotoxicity against human SR cells assessed as cell growth at 800 nM by sulforhodamine B assay relative to control; assay type: functional; settings: read-out: Activity
EKVX [5] = assay: Cytotoxicity against human EKVX cells assessed as cell growth at 800 nM by sulforhodamine B assay relative to control; assay type: functional; settings: read-out: Activity
HCC 2998 = assay: Cytotoxicity against human HCC2998 cells assessed as cell growth at 800 nM by sulforhodamine B assay relative to control; assay type: functional; settings: read-out: Activity
HCT-15 = assay: Cytotoxicity against human HCT15 cells assessed as cell growth at 800 nM by sulforhodamine B assay relative to control; assay type: functional; settings: read-out: Activity
A549 [6] = assay: Cytotoxicity against human A549 cells assessed as cell growth at 8 uM by sulforhodamine B assay relative to control; assay type: functional; settings: read-out: Activity; summary of the method: as §1
NCI-H522 = assay: Cytotoxicity against human NCI-H522 cells assessed as cell growth at 8 uM by sulforhodamine B assay relative to control; assay type: functional; settings: read-out: Activity
U-251 = assay: Cytotoxicity against human U251 cells assessed as cell growth at 8 uM by sulforhodamine B assay relative to control; assay type: functional; settings: read-out: Activity
OVCAR-8 [7] = assay: Cytotoxicity against human OVCAR8 cells assessed as cell growth at 8 uM by sulforhodamine B assay relative to control; assay type: functional; settings: read-out: Activity
A549 [8] = assay: Cytotoxicity against human A549 cells assessed as cell growth at 80 uM by sulforhodamine B assay relative to control; assay type: functional; settings: read-out: Activity; summary of the method: as §1
HCT-116 [9] = assay: Cytotoxicity against human HCT116 cells assessed as cell growth at 80 uM by sulforhodamine B assay relative to control; assay type: functional; settings: read-out: Activity
UO-31 = assay: Cytotoxicity against human UO31 cells assessed as cell growth at 80 uM by sulforhodamine B assay relative to control; assay type: functional; settings: read-out: Activity
MCF7 [10] = assay: Cytotoxicity against human MCF7 cells assessed as cell growth at 80 uM by sulforhodamine B assay relative to control; assay type: functional; settings: read-out: Activity
MOLT-4 = assay: Cytotoxicity against human MOLT4 cells by sulforhodamine B assay; assay type: functional
Summary of the method: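 NCI Developmental Therapeutics Program 60-cell-line human tumor panel screen, run at NCI. A single-concentration pre-screen was followed by a five-concentration dose-response in 10-fold steps. GI50 is the concentration that reduces growth of treated cells to half that of untreated control cells. TGI is the concentration that completely halts growth.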

HOP-92 = assay: Cytotoxicity against human HOP92 cells by sulforhodamine B assay; assay type: functional; settings: for TGI: read-out: pTGI (converted)
Summary of the method: (§2)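 Run by the NCI Developmental Therapeutics Program on its 60-line human tumour cell panel using the standard procedure. Compounds went through a single-concentration prescreen first, and those active by NCI criteria went on to a five-concentration growth-inhibition test. GI50 is the concentration that cuts growth of treated cells to half that of untreated control cells.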

HCT-116 [11] = assay: Cytotoxicity against human HCT116 cells by sulforhodamine B assay; assay type: functional; settings: for TGI: read-out: pTGI (converted); summary of the method: as §2

For `C/C=C1\NC(=O)[C@H](Cc2ccccc2)NC(=O)[C@@H](C(C)C)NC(=O)[C@@H]([C@@H](C)CC)NC(=O)[C@H](NC(=O)[C@H](NC(=O)[C@H](CCCNCc2ccc(N3CCOCC3)cc2)NC(=O)[C@H]2CCCN2C(=O)[C@H](NC(=O)[C@@H](NC(=O)[C@@H](NC(=O)[C@H](NC(=O)CCCC(C)C)C(C)C)[C@@H](C)O)C(C)C)C(C)C)[C@@H](C)CC)[C@@H](C)OC(=O)[C@H](C(C)C)NC1=O`, the GI50 (OVCAR-8 [1]) was 1700 nM, the LC50 (OVCAR-8 [1]) was greater than 75900 nM and the GI50 (786-0) was 1380 nM. The LC50 (786-0) was 4680 nM, the TGI (786-0) was 2570 nM and the growth at 0.008 µM (Malme-3M) was 100%. It also gave a growth at 0.008 µM (SF-295) of 107%, a growth at 0.008 µM (SF-268) of 98% and a growth at 0.008 µM (COLO 205) of 103%. The Activity (Mus musculus) was “Non-toxic”, the Activity (MDA-MB-231) was “inactive” and the growth at 0.008 µM (HOP-62) was 104%. The growth at 0.008 µM (EKVX [2]) was 102%, the growth at 0.008 µM (A549 [3]) was 99% and the growth at 0.008 µM (SK-OV-3) was 107%. For the same compound, the growth at 0.008 µM (PC-3) was 90%, the growth at 0.008 µM (T47D) was 101% and the growth at 0.08 µM (K562) was 100%. The growth at 0.08 µM (IGROV-1) was 106%, the growth at 0.08 µM (A498) was 110% and the growth at 0.08 µM (RXF 393) was 99%. The growth at 0.08 µM (MCF7 [4]) was 107%, the growth at 0.08 µM (BT-549) was 95% and the growth at 0.8 µM (HL-60(TB)) was 93%. The growth at 0.8 µM (SR) was 103%, the growth at 0.8 µM (EKVX [5]) was 53% and the growth at 0.8 µM (HCC 2998) was 6%. The growth at 0.8 µM (HCT-15) was 3%, the growth at 8 µM (A549 [6]) was -65% and the growth at 8 µM (NCI-H522) was 40%. For the same compound, the growth at 8 µM (U-251) was -98%, the growth at 8 µM (OVCAR-8 [7]) was -34% and the growth at 80 µM (A549 [8]) was 4%. For the same compound, the growth at 80 µM (HCT-116 [9]) was -58%, the growth at 80 µM (UO-31) was -28% and the growth at 80 µM (MCF7 [10]) was 6%. The GI50 (MOLT-4) was 20400 nM, the LC50 (MOLT-4) was greater than 75900 nM and the TGI (MOLT-4; read-out: pTGI) was greater than 75900 nM. It also gave a GI50 (HOP-92) of 1700 nM, an LC50 (HOP-92) of 47900 nM and a TGI (HOP-92) of 7080 nM. For the same compound, the GI50 (HCT-116 [11]) was 1550 nM, the LC50 (HCT-116 [11]) was 6030 nM and the TGI (HCT-116 [11]) was 3090 nM.
`C/C=C1\NC(=O)[C@H](Cc2ccccc2)NC(=O)[C@@H](C(C)C)NC(=O)[C@@H]([C@@H](C)CC)NC(=O)[C@H](NC(=O)[C@H](NC(=O)[C@H](CCCNCc2ccc(F)c(C)c2)NC(=O)[C@H]2CCCN2C(=O)[C@H](NC(=O)[C@@H](NC(=O)[C@@H](NC(=O)[C@H](NC(=O)CCCC(C)C)C(C)C)[C@@H](C)O)C(C)C)C(C)C)[C@@H](C)CC)[C@@H](C)OC(=O)[C@H](C(C)C)NC1=O` gave a GI50 (OVCAR-8 [1]) of 1860 nM, an LC50 (OVCAR-8 [1]) of 75900 nM and a GI50 (786-0) of 1290 nM. For the same compound, the LC50 (786-0) was 4170 nM, the TGI (786-0) was 2340 nM and the growth at 0.008 µM (Malme-3M) was 108%. It also gave a growth at 0.008 µM (SF-295) of 99%, a growth at 0.008 µM (SF-268) of 97% and a growth at 0.008 µM (COLO 205) of 99%. The Activity (Mus musculus) was “Non-toxic”, the Activity (MDA-MB-231) was “inactive” and the growth at 0.008 µM (HOP-62) was 101%. It also gave a growth at 0.008 µM (EKVX [2]) of 101%, a growth at 0.008 µM (A549 [3]) of 100% and a growth at 0.008 µM (SK-OV-3) of 102%. It also gave a growth at 0.008 µM (PC-3) of 109%, a growth at 0.008 µM (T47D) of 104% and a growth at 0.08 µM (K562) of 106%. For the same compound, the growth at 0.08 µM (IGROV-1) was 107%, the growth at 0.08 µM (A498) was 108% and the growth at 0.08 µM (RXF 393) was 106%. It also gave a growth at 0.08 µM (MCF7 [4]) of 101%, a growth at 0.08 µM (BT-549) of 76% and a growth at 0.8 µM (HL-60(TB)) of 106%. For the same compound, the growth at 0.8 µM (SR) was 98%, the growth at 0.8 µM (EKVX [5]) was 50% and the growth at 0.8 µM (HCC 2998) was -47%. The growth at 0.8 µM (HCT-15) was -35%, the growth at 8 µM (A549 [6]) was -64% and the growth at 8 µM (NCI-H522) was 3%. For the same compound, the growth at 8 µM (U-251) was -96%, the growth at 8 µM (OVCAR-8 [7]) was -14% and the growth at 80 µM (A549 [8]) was 1%. The growth at 80 µM (HCT-116 [9]) was -94%, the growth at 80 µM (UO-31) was -11% and the growth at 80 µM (MCF7 [10]) was 3%. The GI50 (MOLT-4) was 2140 nM, the LC50 (MOLT-4) was greater than 75900 nM and the GI50 (HOP-92) was 1410 nM. It also gave an LC50 (HOP-92) of 6170 nM, a TGI (HOP-92) of 2950 nM and a GI50 (HCT-116 [11]) of 1380 nM. For the same compound, the LC50 (HCT-116 [11]) was 4270 nM and the TGI (HCT-116 [11]) was 2450 nM.

— ChEMBL document CHEMBL1921722, “In vitro and in vivo evaluation of select kahalalide F analogs with antitumor and antifungal activities” (Bioorg Med Chem, 2011)
